Assay results: ChEMBL document CHEMBL5108036, “A concise SAR-analysis of antimicrobial cationic amphipathic barbiturates for an improved activity-toxicity profile” (Eur J Med Chem, 2022)

Tests used:
Staphylococcus aureus = assay: Antibacterial activity against Staphylococcus aureus ATCC 9144 incubated for 48 hrs and measured by broth microdilution assay; assay type: functional
Summary of the method: (§1)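 MICs in µg/mL were measured against the reference strains S. aureus ATCC 9144, B. subtilis 168, E. coli ATCC 25922 and P. aeruginosa ATCC 27853. Compounds were tested as di-TFA salts.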

[1] = Hemolytic activity in human RBC measured after 1 hr by microplate reader method; assay type: toxicity, cell-based, Erythrocyte; conditions: human, human red blood cells (erythrocytes)
Summary of the method: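 Human red blood cell lysis was used as the cytotoxicity read-out, expressed as EC50 in µg/mL. The highest concentration tested was 500 µM. Compounds were tested as di-TFA salts.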

Escherichia coli = assay: Antibacterial activity against Escherichia coli ATCC 25922 incubated for 48 hrs and measured by broth microdilution assay; assay type: functional; summary of the method: as §1
Bacillus subtilis = assay: Antibacterial activity against Bacillus subtilis 168 incubated for 48 hrs and measured by broth microdilution assay; assay type: functional; summary of the method: as §1
Pseudomonas aeruginosa = assay: Antibacterial activity against Pseudomonas aeruginosa ATCC 27853 incubated for 48 hrs and measured by broth microdilution assay; assay type: functional; summary of the method: as §1

Compound: N=C(N)NCCCCN1C(=O)N(CCCCNC(=N)N)C(=O)C(Cc2cc(Br)cc(Br)c2)(Cc2ccc(Br)c3ccccc23)C1=O.O=C(O)C(F)(F)F.O=C(O)C(F)(F)F (configuration not stated)
- MIC (Staphylococcus aureus): 1 µg/mL
- EC50 at 1 h [1]: 58 µg/mL
- MIC (Escherichia coli): 4 µg/mL
- MIC (Bacillus subtilis): 4 µg/mL
- MIC (Pseudomonas aeruginosa): 8 µg/mL

Compound: N=C(N)NCCCCN1C(=O)N(CCCCNC(=N)N)C(=O)C(Cc2cc(Br)cc(Br)c2)(Cc2cc(C(F)(F)F)cc(C(F)(F)F)c2)C1=O.O=C(O)C(F)(F)F.O=C(O)C(F)(F)F (configuration not stated)
- MIC (Staphylococcus aureus): 2 µg/mL
- EC50 at 1 h [1]: 36 µg/mL
- MIC (Escherichia coli): 2 µg/mL
- MIC (Bacillus subtilis): 2 µg/mL
- MIC (Pseudomonas aeruginosa): 4 µg/mL

Compound: NCCCN1C(=O)N(CCCN)C(=O)C(Cc2ccc(Br)c3ccccc23)(Cc2ccc(Br)c3ccccc23)C1=O.O=C(O)C(F)(F)F.O=C(O)C(F)(F)F
- MIC (Staphylococcus aureus): 2 µg/mL
- EC50 at 1 h [1]: 23 µg/mL
- MIC (Escherichia coli): 4 µg/mL
- MIC (Bacillus subtilis): 2 µg/mL
- MIC (Pseudomonas aeruginosa): 4 µg/mL

Compound: NCCN1C(=O)N(CCN)C(=O)C(Cc2cc(Br)cc(Br)c2)(Cc2cc(Br)cc(Br)c2)C1=O.O=C(O)C(F)(F)F.O=C(O)C(F)(F)F
- MIC (Staphylococcus aureus): 4 µg/mL
- EC50 at 1 h [1]: 39 µg/mL
- MIC (Escherichia coli): 4 µg/mL
- MIC (Bacillus subtilis): 4 µg/mL
- MIC (Pseudomonas aeruginosa): 8 µg/mL

Compound: NCCCCN1C(=O)N(CCCCN)C(=O)C(Cc2cc(Br)cc(Br)c2)(Cc2cc(C(F)(F)F)cc(C(F)(F)F)c2)C1=O.O=C(O)C(F)(F)F.O=C(O)C(F)(F)F
- MIC (Staphylococcus aureus): 8 µg/mL
- EC50 at 1 h [1]: 93 µg/mL
- MIC (Escherichia coli): 8 µg/mL
- MIC (Bacillus subtilis): 2 µg/mL
- MIC (Pseudomonas aeruginosa): 8 µg/mL

Compound: NCCCN1C(=O)N(CCCN)C(=O)C(Cc2cc(Br)cc(Br)c2)(Cc2cc(Br)cc(Br)c2)C1=O.O=C(O)C(F)(F)F.O=C(O)C(F)(F)F
- MIC (Staphylococcus aureus): 4 µg/mL
- EC50 at 1 h [1]: 99 µg/mL
- MIC (Escherichia coli): 8 µg/mL
- MIC (Bacillus subtilis): 4 µg/mL
- MIC (Pseudomonas aeruginosa): 8 µg/mL

Compound: CCCCCCC1(CCCCCC)C(=O)N(CCCCN)C(=O)N(CCCCN)C1=O.O=C(O)C(F)(F)F.O=C(O)C(F)(F)F
- MIC (Staphylococcus aureus): 16 µg/mL
- EC50 at 1 h [1]: > 333 µg/mL
- MIC (Escherichia coli): 32 µg/mL
- MIC (Bacillus subtilis): 8 µg/mL
- MIC (Pseudomonas aeruginosa): 64 µg/mL

Compound: NCCCCN1C(=O)N(CCCCN)C(=O)C(Cc2ccc3ccccc3n2)(Cc2ccc3ccccc3n2)C1=O.O=C(O)C(F)(F)F.O=C(O)C(F)(F)F
- MIC (Staphylococcus aureus): 256 µg/mL
- EC50 at 1 h [1]: > 390 µg/mL
- MIC (Escherichia coli): > 256 µg/mL
- MIC (Bacillus subtilis): 64 µg/mL
- MIC (Pseudomonas aeruginosa): > 256 µg/mL

Compound: N=C(N)N[C@H]1CC[C@@H](N2C(=O)N([C@H]3CC[C@@H](NC(=N)N)CC3)C(=O)C(Cc3cc(Br)cc(Br)c3)(Cc3cc(Br)cc(Br)c3)C2=O)CC1.O=C(O)C(F)(F)F.O=C(O)C(F)(F)F
- MIC (Staphylococcus aureus): 2 µg/mL
- EC50 at 1 h [1]: 30 µg/mL
- MIC (Escherichia coli): 4 µg/mL
- MIC (Bacillus subtilis): 1 µg/mL
- MIC (Pseudomonas aeruginosa): 4 µg/mL

Compound: NCCCN1C(=O)N(CCCN)C(=O)C(Cc2ccc(C(F)(F)F)cc2)(Cc2ccc(C(F)(F)F)cc2)C1=O.O=C(O)C(F)(F)F.O=C(O)C(F)(F)F
- MIC (Staphylococcus aureus): 64 µg/mL
- EC50 at 1 h [1]: > 393 µg/mL
- MIC (Escherichia coli): 64 µg/mL
- MIC (Bacillus subtilis): 16 µg/mL
- MIC (Pseudomonas aeruginosa): 128 µg/mL

Compound: NCCCCN1C(=O)N(CCCCN)C(=O)C(Cc2ccc(Br)c3ccccc23)(Cc2ccc(Br)c3ccccc23)C1=O.O=C(O)C(F)(F)F.O=C(O)C(F)(F)F
- MIC (Staphylococcus aureus): 2 µg/mL
- EC50 at 1 h [1]: 27 µg/mL
- MIC (Escherichia coli): 4 µg/mL
- MIC (Bacillus subtilis): 2 µg/mL
- MIC (Pseudomonas aeruginosa): 4 µg/mL

Compound: N=C(N)NCCCN1C(=O)N(CCCNC(=N)N)C(=O)C(Cc2ccc(Br)c3ccccc23)(Cc2ccc(Br)c3ccccc23)C1=O.O=C(O)C(F)(F)F.O=C(O)C(F)(F)F
- MIC (Staphylococcus aureus): 2 µg/mL
- EC50 at 1 h [1]: 61 µg/mL
- MIC (Escherichia coli): 4 µg/mL
- MIC (Bacillus subtilis): 2 µg/mL
- MIC (Pseudomonas aeruginosa): 8 µg/mL

Compound: N[C@H]1CC[C@@H](N2C(=O)N([C@H]3CC[C@@H](N)CC3)C(=O)C(Cc3cc(Br)cc(Br)c3)(Cc3cc(Br)cc(Br)c3)C2=O)CC1.O=C(O)C(F)(F)F.O=C(O)C(F)(F)F
- MIC (Staphylococcus aureus): 4 µg/mL
- EC50 at 1 h [1]: 15 µg/mL
- MIC (Escherichia coli): 4 µg/mL
- MIC (Bacillus subtilis): 4 µg/mL
- MIC (Pseudomonas aeruginosa): 8 µg/mL

Compound: NCCCCN1C(=O)N(CCCCN)C(=O)C(Cc2ccc3cc(Br)ccc3n2)(Cc2ccc3cc(Br)ccc3n2)C1=O.O=C(O)C(F)(F)F.O=C(O)C(F)(F)F
- MIC (Staphylococcus aureus): 16 µg/mL
- EC50 at 1 h [1]: > 469 µg/mL
- MIC (Escherichia coli): 256 µg/mL
- MIC (Bacillus subtilis): 4 µg/mL
- MIC (Pseudomonas aeruginosa): 256 µg/mL

Compound: O=C(O)c1cn(C2CC2)c2cc(N3CCNCC3)c(F)cc2c1=O [CIPROFLOXACIN]
- MIC (Escherichia coli): < 0.03 µg/mL
- MIC (Bacillus subtilis): < 0.03 µg/mL
